Compound activity from PubChem.
Shown are actives, neighbours in structure and some others; about 2.5% of the full set was active somewhere.
NALP3 yeast inh: NALP3 inhibition in yeast; Yeast reconstituted NLRP3/ASC/caspase-1, beta-gal luminescence, 24 h; inhibition, % at 10 µM; 0.39% of 330,000 active; AID 2825;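 active means inhibition of 50% or more; inactive means inhibition below 50%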;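 further: plate controls were induced DMSO wells for no effect and uninduced yeast grown without galactose for full effect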
MC4R antagonist: antagonists of human melanocortin 4 receptor (MC4R); P32245; MC4R-expressing cells, MTII-stimulated cAMP, LANCE TR-FRET; inhibition, % at 6.5 µM; 0.48% of 360,000 active; AID 540295;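 active means inhibition above its plate's cutoff, the mean of tested wells on that plate plus 3 SD, cut at about 29% in these data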;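 further: 0% = Melanotan II alone and 100% = Melanotan II plus saturating MCL0020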
Target sequence (P32245 whole entry, looked up): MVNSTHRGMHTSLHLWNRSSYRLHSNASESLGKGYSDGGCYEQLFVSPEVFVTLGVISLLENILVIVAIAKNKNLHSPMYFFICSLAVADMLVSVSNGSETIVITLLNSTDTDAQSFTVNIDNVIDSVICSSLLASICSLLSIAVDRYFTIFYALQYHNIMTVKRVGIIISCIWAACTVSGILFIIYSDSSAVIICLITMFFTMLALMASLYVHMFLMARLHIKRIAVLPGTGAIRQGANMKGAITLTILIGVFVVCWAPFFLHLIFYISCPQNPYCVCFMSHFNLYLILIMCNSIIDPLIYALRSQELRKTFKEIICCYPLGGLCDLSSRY
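system = U2OS cells with stable human MC4R expression | also added = Melanotan II challenge after compound preincubation | dosing = one concentration, 6.5 µM nominal | incubation = compound 30 min, challenge 1 h, detection 1 h | measured by = TR-FRET with Eu-cAMP and labeled anti-cAMP, 671 nm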
A1 inh: inhibitors of the anti-apoptotic protein A1, read as caspase activation; AID 2462; caspase activation, % (test concentration not listed); MEF A1-2A-BIM cells, Caspase-Glo 3/7 luminescence, 3 h; percent of clofoctol response, vehicle zero; 0.066% of 330,000 active;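 active means over half of replicate activation scores above 10%, or exactly half above 10 with the replicate mean above 10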
TbMetRS inhib: Trypanosoma brucei MetRS inhibition; purified T. brucei MetRS, ATP depletion, Kinase-Glo luminescence; inhibition, % at 11.9 µM; 0.4% of 360,000 active; AID 624268;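 active means inhibition above a per-plate cutoff of the control wells' mean inhibition plus 3 SD, cut at about 5.5% in these data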;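 further: 0% = DMSO wells median and 100% = median of wells with control inhibitor compound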
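Measured by: Kinase-Glo luciferase luminescence reporting remaining unconsumed ATP. Material: purified T. brucei MetRS enzyme. Doses: 11.9 µM compound single dose, 0.9% DMSO. Medium: HEPES buffer containing pyrophosphatase, BSA, spermine, DTT. Times: 15 min preincubation, 2 h reaction, all 25 °C. Reagent: methionine, ATP and bulk E. coli tRNA.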
MC4R barr agon: activates human MC4R beta-arrestin recruitment; P32245; U2OS MC4R beta-arrestin complementation, luminescence; percent of melanotan II response, DMSO zero; activation, % at 8.9 µM; 0.98% of 360,000 active;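 active means activation above a per-plate cutoff, the mean activation of sample wells on that plate plus 3 SD, cut at about 8% in these data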
NALP1 inh: inhibitors of NALP1 inflammasome in yeast. S. cerevisiae NALP1/ASC/caspase-1 growth, X-gal OD620, 72 h. inhibition, % at 10 µM. 0.61% of 280,000 active. AID 2071; in the data active means inhibition mostly above about 24%, no sharp cut-off; inactive means mostly below about 32%
NALP3 confirm: NALP3 inhibition confirmation in yeast; shares compounds with NALP3 yeast inh; yeast expressing human NALP3, luminescence; inhibition, % at 10 µM; 81% of 1,300 active; in the data active means inhibition above about 48%
Casp1-ASC yeast: caspase-1-ASC yeast counter-screen hit | yeast expressing Caspase-1-ASC, luminescence counter screen | 66% of 1,000 active | shares compounds with NALP3 yeast inh | inhibition, % at 10 µM
NALP3 retest: retest-confirmed inhibitor of NALP3 in yeast; inhibition, % at 10 µM; 53% of 1,000 active; yeast expressing human NALP3, luminescence read-out; shares compounds with NALP3 yeast inh; AID 488794
* hit, by the source's call; nt = no result shown. Unless noted, no stated cut-off is given here; in the data, active means inhibition above about 50%; inactive means the rest.

SMILES	NALP3 yeast inh	MC4R antagonist	A1 inh	TbMetRS inhib	MC4R barr agon	NALP1 inh	NALP3 confirm	Casp1-ASC yeast	NALP3 retest
O=C(CSc1cccc2cccc(Cl)c12)NCc1cccs1	52*	9	0	0	-3	37	65*	45	31
COC(=O)c1ccc2c(c1)C(C)(C)C(/C=C/c1ccc(OC)c(OC)c1OC)=[N+]2C	6	9	0	-1	-1	5	nt	nt	nt
O=C(CCOc1ccccc1)Nc1ccnn1C1CCN(Cc2ccccc2)CC1	5	1	-1	0	-2	0	nt	nt	nt
Cn1nnc(NC(=S)NC(=O)c2cccc3ccccc23)n1	56*	-3	1	0	-5	13	64*	71*	55*
O=C(O)c1ccc(S(=O)(=O)NN=Cc2c[nH]c3ccccc23)cc1	nt	1	nt	0	0	nt	nt	nt	nt
Cc1ccc(NC(=O)CN2CCN(CCN=CC3=C(O)CC(C)(C)CC3=O)CC2)cc1	55*	-2	1	0	1	32	58*	36	46
O=C1/C(=C/c2ccc([N+](=O)[O-])cc2)CCC1C1CCCC1 (centres undefined)	24	-3	0	-1	2	9	nt	nt	nt
CC(=O)Nc1cc(-c2cccc(C(=O)N(C)C)c2)cn2c(-c3cccc(C(=O)N(C)C)c3)cnc12	nt	17	nt	0	1	nt	nt	nt	nt
Cc1ccc(C)c(S(=O)(=O)N2CCN(C(=O)c3ccc(-n4cncn4)c([N+](=O)[O-])c3)CC2)c1	7	2	1	1	1	nt	nt	nt	nt
CN(CC(=O)Nc1ccccc1Br)CC(=O)Nc1ccccc1C(F)(F)F	12	22	1	-1	-1	8	nt	nt	nt
c1ccc(-c2ncc(-c3ccn[nH]3)s2)cc1	65*	4	0	0	-1	-3	84*	79*	64*
COc1ccc(CCn2c(C3CCCCC3)nc3c(c(=O)c4ccccc4n3C)c2=O)cc1OC	64*	5	1	-1	0	-4	84*	44	50
O=c1c2cc(Cl)ccc2nc(-c2ccc([N+](=O)[O-])cc2)n1O	65*	3	-2	0	-2	-10	68*	38	58*
Cc1cc(O)cc2c(=O)c3ccccc3sc12	79*	4	1	0	2	7	92*	54*	63*
Cc1cccc(C)c1NC(=O)C1(C)CSCC(=O)N1CCc1ccc(O)cc1 (centres undefined)	nt	nt	nt	0	nt	nt	nt	nt	nt
CC(C)(C)c1ccc(OCC(=O)NCC(c2cccs2)N2CCOCC2)cc1 (centres undefined)	20	4	-1	0	2	nt	nt	nt	nt
Cc1ccc(S(=O)(=O)N2[C@@H](Cc3ccccc3)CO[C@H]2CC(=O)c2cccs2)cc1	nt	nt	nt	0	nt	nt	nt	nt	nt
O=C(Nc1ccc(Cl)cc1)[C@@H]1[C@@H]2C(=O)N(c3ccc4ccccc4c3)C(=O)[C@@H]2[C@H]2C=CC=NN21	13	11	-1	-1	0	13	nt	nt	nt
CCCNC(=O)C1(C)CCCN(C(=O)c2cccc(OC(F)(F)F)c2)C1 (centres undefined)	nt	13	nt	0	0	nt	nt	nt	nt
CCCCc1c(C)c(C#N)c2[nH]c3ccccc3n2c1=O	58*	-10	0	1	3	9	78*	-1	20
CSc1oc(-c2ccccc2)nc1S(=O)(=O)c1ccc(C)cc1	53*	5	nt	0	1	-32	68*	56*	48
O=c1c2ccccc2nc(-c2ccc(Cl)c(Cl)c2)n1O	65*	0	0	0	1	-3	42	26	33
CNc1nc(SCc2ccc(C)cc2)nc2c1CCCC2	97*	7	1	0	1	99*	99*	99*	99*
CCCCOC(=O)Nc1nnc(CCc2ccccc2)s1	52*	5	0	0	3	8	33	nt	nt
O=C(COC(=O)Cc1ccccc1F)Nc1ccc2[nH]c(=O)[nH]c2c1	31	9	2	-1	-5	nt	nt	nt	nt
SMILES	NALP3 yeast inh	MC4R antagonist	A1 inh	TbMetRS inhib	MC4R barr agon	NALP1 inh	NALP3 confirm	Casp1-ASC yeast	NALP3 retest
COc1ccc(CCn2c(C3CCCCC3)nc3c(c(=O)c4ccccc4n3C)c2=O)cc1	67*	-10	0	-1	5	nt	65*	55*	61*
COc1cccc(NC(=O)C2(C)CCN2Cc2ccc3ccccc3c2)c1 (centres undefined)	nt	16	nt	0	2	nt	nt	nt	nt
C=CCc1cccc2cc(C(=O)O)c(=O)oc12	4	10	0	0	-1	13	nt	nt	nt
CCOc1ccc(/C=N/NC(=O)Cc2ccccc2)cc1CN1CC2CC(C1)c1cccc(=O)n1C2 (centres undefined)	9	18	-1	0	0	nt	nt	nt	nt
CCCNC(=O)c1cc2c3ccccc3n(C)c2s1	51*	4	1	0	-1	55	50*	35	25
COCCn1c(C)cc(/C=C2\NC(=S)N(C)C2=O)c1C	16	-4	1	0	-1	22	nt	nt	nt
O=C(CNC(=O)c1ccccc1)NCC(=O)OCc1ccccc1Cl	-2	19	1	0	-2	13	nt	nt	nt
Cc1nc2nc(CSc3ccc(Cl)cc3)cc(=O)n2[nH]1	-5	8	0	1	0	28	nt	nt	nt
CCCCOc1cccc(/C=C(\C#N)C(=O)NC2CC2)c1	51*	-6	1	-1	-2	18	54*	38	32
Cc1ccc(OCc2nc(-c3cccnc3)no2)cc1C	51*	5	-1	0	-1	12	61*	36	40
CCOC(=O)c1c(NC(=O)CC2SC(=NC)N(C)C2=O)sc(C)c1C (centres undefined)	60*	-7	0	-1	-2	12	59*	60*	43
Cc1ccc(NC(=O)Cc2ccsc2)cc1Cl	54*	20	1	1	2	-56	68*	43	38
COc1ccc(NC(=O)c2cccc(N3C(=O)c4cccc([N+](=O)[O-])c4C3=O)c2)cc1	14	14	1	0	-4	11	nt	nt	nt
CC1(C(=O)NS(=O)(=O)c2ccc(Cl)cc2)CCN1C(=O)Cc1ccc(Cl)cc1Cl (centres undefined)	nt	2	nt	0	0	nt	nt	nt	nt
Cn1c(=O)c(C(=O)NNC(=O)c2ccccc2Br)c(O)c2ccccc21	59*	-5	3	0	0	6	84*	53*	65*
NC(=O)c1ccccc1OCC(=O)Nc1ccc2c(c1)OCCO2	0	10	nt	0	-1	nt	nt	nt	nt
O=C(Nc1cccc(F)c1)c1ccc2c(c1)OCO2	65*	2	-10	-1	-2	-3	65*	68*	62*
Cc1cccc(C)c1NC(=O)CNC(=O)C(C)NC(C)c1ccccc1Br (centres undefined)	-5	15	0	0	-2	nt	nt	nt	nt
O=S(=O)(c1ccc(Cl)cc1Cl)n1ccc2cccnc21	73*	0	0	0	2	-10	67*	65*	43
